Assay results from ChEMBL document CHEMBL1138509, “Synthesis and biological activities of topoisomerase I inhibitors, 6-arylmethylamino analogues of edotecarin” (J Med Chem, 2009).

Columns and labels:
MKN-45 [1] = test: Cytotoxicity against human MKN45 cells after 72 hrs; type: functional, cell-based; settings: MKN-45, 72 h
Summary of the method: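 MKN-45 human stomach cancer cells were incubated with compound for 72 h. Cytotoxicity was measured by the colorimetric tetrazolium-formazan method and by sulforhodamine B dye staining.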

[2] = Inhibition of PKC
Summary of the method: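 Protein kinase C inhibition assay, with Histone II-As as substrate.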

P388/S = test: Cytotoxicity against mouse P388/S cells after 72 hrs by colorimetric tetrazolium-formazan method; type: functional, cell-based
Summary of the method: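 Murine leukaemia P388 cells were exposed to compound for 72 h. Viability was read by the colorimetric tetrazolium-formazan method.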

[3] = Safety margin, ratio of LD10 for nude mouse to GID75 for human MX1 cells; type: toxicity, cell-based
Summary of the method: (§1)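 Nude mice carried MKN-45 or MX-1 tumours implanted subcutaneously in a side flank. Compounds were given iv, either five times/week or twice/week for two consecutive weeks. The twice/week arm started once tumours reached 0.2 cm³ or larger. GID75 is the approximate dose giving 75% tumour growth inhibition, and LD10 is the approximate 10% lethal dose at that schedule. Safety margin = LD10/GID75.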

MKN-45 [4] = test: Antitumor activity in human MKN45 cells xenografted iv dosed nude mouse assessed as tumor growth inhibition administered 5 times per week for 2 weeks at tumor growth of >= 0.2 cm2; type: functional
Summary of the method: (§2)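 Human MKN-45 (stomach) or MX-1 (breast) cells implanted subcutaneously into a side flank of nude mice. Compound given iv five times/week. GID₇₅ is the approximate dose giving 75% growth inhibition. LD₁₀ is the approximate 10% lethal dose at that schedule. Safety margin is LD₁₀/GID₇₅.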

DLD-1 = test: Cytotoxicity against human DLD1 cells after 72 hrs; type: functional, cell-based; settings: DLD-1, 72 h
MX1 = test: Antitumor activity in human MX1 cells xenografted iv dosed nude mouse assessed as tumor growth inhibition administered 5 times per week for 2 weeks at tumor growth of >= 0.2 cm2; type: functional; summary of the method: as §2
Mus musculus [5] = test: Toxicity in human MX1 cells xenografted iv dosed nude mouse; type: organism-based; settings: in vivo
Summary of the method: (§3)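 Toxicity was taken as LD10, the approximate dose lethal to 10% of nude mice at the treatment schedule. Mice bore subcutaneous side-flank MKN-45 or MX-1 xenografts and received iv dosing, either five times/week or twice/week for two consecutive weeks.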

[6] = Safety margin, ratio of LD10 for nude mouse to GID75 for human MKN45 cells; type: toxicity, cell-based; settings: mkn-45; summary of the method: as §1
DNA topoisomerase 1 = target: T1, DNA topoisomerase 1 (Homo sapiens, UniProt P11387); test: Inhibition of human DNA topoisomerase 1-mediated DNA cleavage assessed as relaxation of supercoiled pBR322 plasmid DNA after 15 mins by densitometer
T1 sequence (P11387 whole entry): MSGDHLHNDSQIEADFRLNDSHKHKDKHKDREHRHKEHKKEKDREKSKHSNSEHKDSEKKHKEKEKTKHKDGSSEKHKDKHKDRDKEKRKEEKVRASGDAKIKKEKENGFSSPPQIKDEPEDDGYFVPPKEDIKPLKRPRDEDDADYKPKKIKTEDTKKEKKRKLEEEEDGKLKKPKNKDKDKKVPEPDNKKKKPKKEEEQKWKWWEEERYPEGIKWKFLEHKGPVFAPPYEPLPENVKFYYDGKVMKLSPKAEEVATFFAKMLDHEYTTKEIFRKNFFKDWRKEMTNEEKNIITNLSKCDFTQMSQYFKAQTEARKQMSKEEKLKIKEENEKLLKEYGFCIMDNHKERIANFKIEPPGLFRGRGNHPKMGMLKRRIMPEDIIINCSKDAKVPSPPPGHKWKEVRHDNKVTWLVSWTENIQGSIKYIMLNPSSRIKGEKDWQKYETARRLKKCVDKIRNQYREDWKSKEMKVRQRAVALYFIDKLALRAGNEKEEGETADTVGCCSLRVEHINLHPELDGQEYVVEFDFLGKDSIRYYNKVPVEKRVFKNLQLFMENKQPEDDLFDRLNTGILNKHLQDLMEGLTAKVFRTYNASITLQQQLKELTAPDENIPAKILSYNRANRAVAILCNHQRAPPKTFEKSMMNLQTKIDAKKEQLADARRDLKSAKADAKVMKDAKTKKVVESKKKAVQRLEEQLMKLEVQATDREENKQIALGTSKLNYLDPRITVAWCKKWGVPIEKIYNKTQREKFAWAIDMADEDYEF

Mus musculus [7] = test: Toxicity in human MKN45 cells xenografted iv dosed nude mouse; type: organism-based, MKN-45; settings: in vivo; summary of the method: as §3
[8] = target: Epidermal growth factor receptor (Homo sapiens, UniProt P00533); test: Inhibition of EGFR
Epidermal growth factor receptor, sequence (P00533 whole entry): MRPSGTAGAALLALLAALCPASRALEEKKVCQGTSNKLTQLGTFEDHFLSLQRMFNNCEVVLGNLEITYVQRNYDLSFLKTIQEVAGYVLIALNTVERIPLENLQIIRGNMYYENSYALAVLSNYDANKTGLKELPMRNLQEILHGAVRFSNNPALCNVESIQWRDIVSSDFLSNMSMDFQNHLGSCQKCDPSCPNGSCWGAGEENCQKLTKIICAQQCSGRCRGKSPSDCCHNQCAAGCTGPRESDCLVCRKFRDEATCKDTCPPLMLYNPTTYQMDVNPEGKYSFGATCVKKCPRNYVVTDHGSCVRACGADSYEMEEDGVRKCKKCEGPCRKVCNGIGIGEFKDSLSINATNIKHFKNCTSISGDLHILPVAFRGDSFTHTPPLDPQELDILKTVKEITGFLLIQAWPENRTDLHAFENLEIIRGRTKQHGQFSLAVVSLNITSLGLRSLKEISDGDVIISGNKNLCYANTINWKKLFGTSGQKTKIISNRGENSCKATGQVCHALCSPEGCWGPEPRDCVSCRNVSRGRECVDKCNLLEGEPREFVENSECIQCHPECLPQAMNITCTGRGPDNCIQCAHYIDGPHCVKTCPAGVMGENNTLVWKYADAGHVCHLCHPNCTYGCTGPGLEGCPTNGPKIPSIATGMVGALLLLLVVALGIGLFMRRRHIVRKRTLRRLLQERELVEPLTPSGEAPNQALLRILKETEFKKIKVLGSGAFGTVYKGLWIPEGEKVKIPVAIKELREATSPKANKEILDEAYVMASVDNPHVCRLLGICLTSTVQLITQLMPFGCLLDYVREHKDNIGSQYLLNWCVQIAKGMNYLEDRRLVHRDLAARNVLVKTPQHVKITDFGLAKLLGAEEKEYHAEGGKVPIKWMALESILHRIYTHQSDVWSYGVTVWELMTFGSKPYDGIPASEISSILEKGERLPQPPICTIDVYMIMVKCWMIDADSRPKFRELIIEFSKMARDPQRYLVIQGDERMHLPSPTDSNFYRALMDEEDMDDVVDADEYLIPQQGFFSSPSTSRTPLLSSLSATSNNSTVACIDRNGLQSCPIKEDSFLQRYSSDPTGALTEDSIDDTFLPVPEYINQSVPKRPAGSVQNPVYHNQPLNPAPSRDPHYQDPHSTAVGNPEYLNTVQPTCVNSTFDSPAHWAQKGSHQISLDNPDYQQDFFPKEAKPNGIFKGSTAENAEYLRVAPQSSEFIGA
Summary of the method: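 Kinase-inhibition assay against EGF receptor kinase, with Poly(Glu4Tyr1) as substrate.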

Question: What does the source list for `O=C1c2c(c3c4ccc(O)cc4n([C@@H]4O[C@H](CO)[C@@H](O)[C@H](O)[C@H]4O)c3c3[nH]c4cc(O)ccc4c23)C(=O)N1NC(CO)CO` [EDOTECARIN]?
Answer: IC50 (MKN-45 [1]): 0.0048 µM; IC50 [2]: 18 µM; IC50 (P388/S): 0.0015 µM; selectivity ratio [3]: > 13; GID75 (MKN-45 [4]): 45 mg/m2; IC50 (DLD-1): 0.07 µM; GID75 (MX1): 160 mg/m2; LD10 (Mus musculus [5]): > 2000 mg/m2; selectivity ratio [6]: > 36; EC50 (DNA topoisomerase 1): 0.051 µM; LD10 (Mus musculus [7]): > 1600 mg/m2; IC50 [8]: > 200 µM
